In brackets after ≈: the same amount, converted by molar mass. Activity calls are given as the source filed them. No cut-off for these calls is given here.
Legend:
[1] = Metabolic stability in mouse liver microsomes assessed as residual ratio measured after 30 mins in presence of NADPH by LC-MS/MS analysis relative to absence of NADPH; assay type: ADME, Microsome; conditions: read-out: Stabilty
Summary of the method: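 Incubation with mouse liver microsomes (0.5 mg/mL), 30 min at 37 °C, in 0.1 M potassium phosphate pH 7.4, 0.1 mM EDTA, 6 mM MgCl2 and an NADPH-generating system (β-NADP+, glucose-6-phosphate, G6P dehydrogenase). Quenched with acetonitrile/methanol (7:3) containing propranolol internal standard, then LC-MS/MS. Residual ratio with NADPH taken relative to without NADPH.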

[2] = Kinetic solubility of compound in PBS buffer at pH 7 incubated for 15 mins by HPLC-UV analysis
[3] = target: Hepatocyte growth factor receptor (Homo sapiens) (UniProt P08581); experiment: Inhibition of c-Met (unknown origin)
Hepatocyte growth factor receptor (Homo sapiens), sequence (P08581 whole entry): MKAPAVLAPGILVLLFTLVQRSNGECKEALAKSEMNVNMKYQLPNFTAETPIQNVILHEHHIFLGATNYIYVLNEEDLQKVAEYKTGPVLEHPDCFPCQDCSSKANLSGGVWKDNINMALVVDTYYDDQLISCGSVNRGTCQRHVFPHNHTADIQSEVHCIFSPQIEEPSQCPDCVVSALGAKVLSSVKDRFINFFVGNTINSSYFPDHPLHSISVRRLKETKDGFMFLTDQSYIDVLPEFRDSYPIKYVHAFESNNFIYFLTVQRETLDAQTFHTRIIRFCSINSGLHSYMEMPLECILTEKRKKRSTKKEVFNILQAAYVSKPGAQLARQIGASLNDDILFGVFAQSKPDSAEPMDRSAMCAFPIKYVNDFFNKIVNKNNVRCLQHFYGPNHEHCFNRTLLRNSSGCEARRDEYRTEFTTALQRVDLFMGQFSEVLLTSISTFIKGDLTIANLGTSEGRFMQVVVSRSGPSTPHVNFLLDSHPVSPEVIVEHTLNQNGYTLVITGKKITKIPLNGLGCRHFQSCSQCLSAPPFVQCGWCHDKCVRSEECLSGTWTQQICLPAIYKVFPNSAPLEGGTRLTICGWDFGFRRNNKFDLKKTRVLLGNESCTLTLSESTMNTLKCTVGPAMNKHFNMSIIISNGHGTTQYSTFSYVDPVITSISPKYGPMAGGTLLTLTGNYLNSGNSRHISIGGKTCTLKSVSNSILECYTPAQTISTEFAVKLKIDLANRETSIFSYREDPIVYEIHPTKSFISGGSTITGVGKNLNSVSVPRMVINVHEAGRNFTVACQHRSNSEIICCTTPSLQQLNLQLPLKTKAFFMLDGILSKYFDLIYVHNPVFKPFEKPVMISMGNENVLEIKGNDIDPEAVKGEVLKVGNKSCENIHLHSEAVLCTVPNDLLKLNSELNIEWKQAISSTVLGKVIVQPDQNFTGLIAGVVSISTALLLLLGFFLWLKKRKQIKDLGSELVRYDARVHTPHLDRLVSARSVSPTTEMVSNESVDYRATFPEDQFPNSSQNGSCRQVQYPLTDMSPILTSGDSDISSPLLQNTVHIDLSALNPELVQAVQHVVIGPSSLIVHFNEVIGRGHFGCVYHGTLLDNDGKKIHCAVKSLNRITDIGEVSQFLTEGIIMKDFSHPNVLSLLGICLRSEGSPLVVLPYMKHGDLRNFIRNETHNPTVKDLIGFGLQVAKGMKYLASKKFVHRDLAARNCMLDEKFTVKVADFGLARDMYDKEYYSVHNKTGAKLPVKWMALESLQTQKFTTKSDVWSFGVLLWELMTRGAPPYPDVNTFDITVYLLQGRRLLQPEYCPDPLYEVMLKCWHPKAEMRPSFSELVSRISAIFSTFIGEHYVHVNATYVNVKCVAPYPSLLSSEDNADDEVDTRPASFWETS

[4] = Toxicity in BALB/c mouse assessed as induction of necrosis in photoreceptor cells at 100 mg/kg, po administered for 14 days hematoxylin and eosin staining based assay; assay type: organism-based; conditions: in vivo, 336 h, time 14 day
Summary of the method: (§1)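 Female BALB/cAJcl mice (n = 3 or 5/group) dosed orally once daily for 14 days at 100 mg/kg; controls untreated. Body weight tracked. At necropsy after dosing, eyes fixed in 3% glutaraldehyde/2.5% formalin, paraffin-embedded, sectioned, stained with hematoxylin-eosin, and the retina examined histopathologically.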

[5] = target: Tyrosine-protein kinase Lck (Homo sapiens) (UniProt P06239); experiment: Inhibition of LCK (unknown origin)
Tyrosine-protein kinase Lck (Homo sapiens), sequence (P06239 2-509 limits assumed): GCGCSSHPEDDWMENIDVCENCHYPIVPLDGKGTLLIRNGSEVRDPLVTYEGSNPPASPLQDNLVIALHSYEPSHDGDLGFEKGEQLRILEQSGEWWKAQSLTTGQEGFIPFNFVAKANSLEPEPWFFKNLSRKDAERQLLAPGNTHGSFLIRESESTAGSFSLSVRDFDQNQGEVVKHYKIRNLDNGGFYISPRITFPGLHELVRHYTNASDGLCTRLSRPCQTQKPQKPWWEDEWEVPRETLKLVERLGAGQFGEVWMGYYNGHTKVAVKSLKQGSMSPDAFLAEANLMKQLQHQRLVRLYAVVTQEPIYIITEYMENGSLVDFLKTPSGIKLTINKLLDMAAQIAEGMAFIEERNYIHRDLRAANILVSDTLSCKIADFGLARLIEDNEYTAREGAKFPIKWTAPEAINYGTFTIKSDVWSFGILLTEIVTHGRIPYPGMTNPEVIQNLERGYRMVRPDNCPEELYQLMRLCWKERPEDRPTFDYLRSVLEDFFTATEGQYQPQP

[6] = Toxicity in BALB/c mouse assessed as effect on body weight at 100 mg/kg, po administered for 14 days; assay type: organism-based; conditions: in vivo, 336 h, time 14 day; summary of the method: as §1
[7] = target: T1, Tyrosine-protein kinase receptor TYRO3 (Homo sapiens) (UniProt Q06418); experiment: Inhibition of Tyro3 (unknown origin)
T1 sequence (whole entry): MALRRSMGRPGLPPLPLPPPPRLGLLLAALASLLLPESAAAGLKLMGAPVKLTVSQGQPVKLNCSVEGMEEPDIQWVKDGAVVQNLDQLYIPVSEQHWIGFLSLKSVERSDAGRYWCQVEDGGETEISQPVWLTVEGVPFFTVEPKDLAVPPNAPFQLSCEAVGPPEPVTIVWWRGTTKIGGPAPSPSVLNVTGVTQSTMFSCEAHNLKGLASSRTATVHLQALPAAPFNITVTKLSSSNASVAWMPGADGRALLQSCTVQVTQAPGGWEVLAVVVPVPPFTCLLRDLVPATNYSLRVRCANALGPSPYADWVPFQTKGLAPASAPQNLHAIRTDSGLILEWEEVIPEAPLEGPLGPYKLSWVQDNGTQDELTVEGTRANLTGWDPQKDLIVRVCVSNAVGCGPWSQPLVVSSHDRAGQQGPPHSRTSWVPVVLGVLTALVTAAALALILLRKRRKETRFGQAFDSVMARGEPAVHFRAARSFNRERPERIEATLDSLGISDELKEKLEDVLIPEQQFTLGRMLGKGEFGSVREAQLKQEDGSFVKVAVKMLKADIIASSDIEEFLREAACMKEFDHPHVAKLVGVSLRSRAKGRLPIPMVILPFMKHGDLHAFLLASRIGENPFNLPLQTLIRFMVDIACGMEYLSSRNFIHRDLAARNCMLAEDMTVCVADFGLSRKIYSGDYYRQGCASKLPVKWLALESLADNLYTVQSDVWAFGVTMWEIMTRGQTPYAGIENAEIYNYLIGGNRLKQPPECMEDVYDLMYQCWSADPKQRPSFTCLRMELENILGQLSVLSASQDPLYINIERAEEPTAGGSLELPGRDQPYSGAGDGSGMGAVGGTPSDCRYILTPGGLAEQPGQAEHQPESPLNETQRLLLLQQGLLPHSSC

[8] = Cmax in CAnN.Cg-Foxnlnu/Cr1Crlj mouse at 100 mg/kg, po measured upto 24 hrs by LC-MS/MS analysis; assay type: ADME, organism-based; set-up: route oral, dose 100 mg/kg, time <=24; conditions: in vivo
Summary of the method: (§2)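 Single oral dose in DMSO/Tween80/5% glucose (7:13:80, v/v/v) to female mice. Blood taken from retinal vein at 0.5, 1, 2, 8 and 24 h and spun to plasma. Plasma precipitated with 20 volumes acetonitrile/methanol (7:3) containing propranolol and niflumic acid internal standards, then analysed by LC-MS/MS. Cmax, tmax and AUC(0-24h) derived from mean plasma concentration.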

[9] = AUC (0 to 24 hrs) in CAnN.Cg-Foxnlnu/Cr1Crlj mouse at 10 mg/kg, po measured upto 24 hrs by LC-MS/MS analysis; assay type: ADME, organism-based; set-up: route oral, dose 10 mg/kg, time <=24; conditions: in vivo; summary of the method: as §2
[10] = tested on: BaF3; experiment: Antitumor activity against mouse BaF3 cells expressing Axl xenografted in C3H mouse assessed as reduction in tumor growth at 1 to 10 mg/kg, po administered for 4 days and measured on day 4; conditions: dose 1-10 mg/kg, time 4.0 day
[11] = Tmax in CAnN.Cg-Foxnlnu/Cr1Crlj mouse at 30 mg/kg, po measured upto 24 hrs by LC-MS/MS analysis; assay type: ADME, organism-based; conditions: in vivo; summary of the method: as §2
[12] = AUC (0 to 24 hrs) in CAnN.Cg-Foxnlnu/Cr1Crlj mouse at 100 mg/kg, po measured upto 24 hrs by LC-MS/MS analysis; assay type: ADME, organism-based; set-up: route oral, dose 100 mg/kg, time <=24; conditions: in vivo; summary of the method: as §2
[13] = Tmax in CAnN.Cg-Foxnlnu/Cr1Crlj mouse at 10 mg/kg, po measured upto 24 hrs by LC-MS/MS analysis; assay type: ADME, organism-based; conditions: in vivo; summary of the method: as §2
[14] = Tmax in CAnN.Cg-Foxnlnu/Cr1Crlj mouse at 100 mg/kg, po measured upto 24 hrs by LC-MS/MS analysis; assay type: ADME, organism-based; conditions: in vivo; summary of the method: as §2
[15] = Toxicity in C3H mouse xenografted with mouse BaF3 cells assessed as effect on body weight at 1 to 10 mg/kg, po administered for 4 days and measured on day 4; conditions: in vivo, 96 h
[16] = Cmax in CAnN.Cg-Foxnlnu/Cr1Crlj mouse at 30 mg/kg, po measured upto 24 hrs by LC-MS/MS analysis; assay type: ADME, organism-based; set-up: route oral, dose 30 mg/kg, time <=24; conditions: in vivo; summary of the method: as §2
[17] = AUC (0 to 24 hrs) in CAnN.Cg-Foxnlnu/Cr1Crlj mouse at 30 mg/kg, po measured upto 24 hrs by LC-MS/MS analysis; assay type: ADME, organism-based; set-up: route oral, dose 30 mg/kg, time <=24; conditions: in vivo; summary of the method: as §2
[18] = Cmax in CAnN.Cg-Foxnlnu/Cr1Crlj mouse at 10 mg/kg, po measured upto 24 hrs by LC-MS/MS analysis; assay type: ADME, organism-based; set-up: route oral, dose 10 mg/kg, time <=24; conditions: in vivo; summary of the method: as §2

## CC(C)n1cc(C(=O)Nc2ccc(Oc3ccnc(NC(=O)CN(C)C)c3)cc2)c(=O)n(-c2ccc(F)cc2)c1=O
[1]
  remaining at 0.5 h: 19%
[2]
  solubility kinetic at 0.25 h: 32 µM (≈ 17.9 µg/mL)

## CN1CCN(C2CCN(C(=O)Nc3cc(Oc4ccc(NC(=O)c5cn(C6CC6)c(=O)n(-c6ccc(F)cc6)c5=O)cc4)ncn3)CC2)CC1
[1]
  remaining at 0.5 h: 87%
[2]
  solubility kinetic at 0.25 h: 89 µM (≈ 60.9 µg/mL)

## CC(C)n1cc(C(=O)Nc2ccc(Oc3cc(NC(=O)N4CCC4)ncn3)cc2)c(=O)n(-c2ccc(F)cc2)c1=O
[1]
  remaining at 0.5 h: 79%
[2]
  solubility kinetic at 0.25 h: 36 µM (≈ 20.1 µg/mL)

## CN1CCC(CC(=O)Nc2cc(Oc3ccc(NC(=O)c4cc5c(n(-c6ccccc6)c4=O)CCCC5=O)cc3F)ccn2)CC1
[1]
  remaining at 0.5 h: 71%
[2]
  solubility kinetic at 0.25 h: 75 µM (≈ 46.8 µg/mL)

## CC(C)n1cc(C(=O)Nc2ccc(Oc3ccnc(NC(=O)CC4CCN(C)CC4)c3)cc2F)c(=O)n(-c2ccc(F)cc2)c1=O
[1]
  remaining at 0.5 h: 76%
[2]
  solubility kinetic at 0.25 h: 78 µM (≈ 49.3 µg/mL)

## CN1CCC(CC(=O)Nc2cc(Oc3ccc(NC(=O)c4cn(C5CCCC5)c(=O)n(-c5ccc(F)cc5)c4=O)cc3F)ccn2)CC1
[1]
  remaining at 0.5 h: 63%
[2]
  solubility kinetic at 0.25 h: 70 µM (≈ 46.1 µg/mL)

## CN1CCC(CC(=O)Nc2cc(Oc3ccc(NC(=O)c4cc5c(n(-c6ccccc6)c4=O)CCCC5=O)c(F)c3)ccn2)CC1
[1]
  remaining at 0.5 h: 75%
[2]
  solubility kinetic at 0.25 h: 73 µM (≈ 45.5 µg/mL)

## CC(C)n1cc(C(=O)Nc2ccc(Oc3ccnc(NC(=O)CC4CCN(C)CC4)c3)cc2)c(=O)n(-c2ccc(F)cc2)c1=O
[1]
  remaining at 0.5 h: 81%
[2]
  solubility kinetic at 0.25 h: 80 µM (≈ 49.2 µg/mL)

## CC(C)n1cc(C(=O)Nc2cc(F)c(Oc3ccnc(NC(=O)N4CCC(N5CCN(C)CC5)CC4)c3)cc2F)c(=O)n(-c2ccc(F)cc2)c1=O
[1]
  remaining at 0.5 h: 86%
[3]
  inhibition: Active
[4]
  Activity: Toxic
[5]
  inhibition: Active
[2]
  solubility kinetic at 0.25 h: 76 µM (≈ 54.8 µg/mL)
[6]
  Activity: Non-Toxic
[7]
  inhibition: Active

## CN1CCC(CC(=O)Nc2cc(Oc3ccc(NC(=O)c4cn(C5CC5)c(=O)n(-c5ccc(F)cc5)c4=O)cc3F)ccn2)CC1
[1]
  remaining at 0.5 h: 78%
[2]
  solubility kinetic at 0.25 h: 82 µM (≈ 51.7 µg/mL)

## CN1CCN(C2CCN(C(=O)Nc3cc(Oc4cc(F)c(NC(=O)c5cc6c(n(-c7ccccc7)c5=O)CCCC6=O)cc4F)ccn3)CC2)CC1
[1]
  remaining at 0.5 h: 78%
[2]
  solubility kinetic at 0.25 h: 43 µM (≈ 30.6 µg/mL)

## CN1CCN(C2CCN(C(=O)Nc3cc(Oc4ccc(NC(=O)c5cn(C)c(=O)n(-c6ccc(F)cc6)c5=O)cc4)ncn3)CC2)CC1
[1]
  remaining at 0.5 h: 99%
[2]
  solubility kinetic at 0.25 h: 90 µM (≈ 59.2 µg/mL)

## CC(C)n1cc(C(=O)Nc2ccc(Oc3cc(NC(=O)N4CC(N5CCCC5)C4)ncn3)cc2)c(=O)n(-c2ccc(F)cc2)c1=O
[1]
  remaining at 0.5 h: 1.3%
[2]
  solubility kinetic at 0.25 h: 80 µM (≈ 50.3 µg/mL)

## CC(C)n1cc(C(=O)Nc2ccc(Oc3cc(NC(=O)N4CC(O)C4)ncn3)cc2)c(=O)n(-c2ccc(F)cc2)c1=O
[1]
  remaining at 0.5 h: 92%
[2]
  solubility kinetic at 0.25 h: 83 µM (≈ 47.8 µg/mL)

## CC(C)n1cc(C(=O)Nc2ccc(Oc3cc(NC(=O)N4CCC(N5CCN(C)CC5)CC4)ncn3)cc2)c(=O)n(-c2ccc(F)cc2)c1=O
[1]
  remaining at 0.5 h: 88%
[8]
  Cmax: 13500 ng/mL
[3]
  inhibition: inactive
[9]
  AUC(0-t): 7290 ng·h/mL
[10]
  TGI: Active
[11]
  Tmax: 2 h
[12]
  AUC(0-t): 72700 ng·h/mL
[13]
  Tmax: 2 h
[4]
  Activity: Non-Toxic
[14]
  Tmax: 2 h
[15]
  Activity: Non-Toxic
[16]
  Cmax: 3790 ng/mL
[5]
  inhibition: inactive
[17]
  AUC(0-t): 18100 ng·h/mL
[2]
  solubility kinetic at 0.25 h: 89 µM (≈ 61 µg/mL)
[6]
  Activity: Non-Toxic
[7]
  inhibition: inactive
[18]
  Cmax: 1580 ng/mL

## CC(C)n1cc(C(=O)Nc2ccc(Oc3cc(NC(=O)N4CCCC4)ncn3)cc2)c(=O)n(-c2ccc(F)cc2)c1=O
[1]
  remaining at 0.5 h: 59%
[2]
  solubility kinetic at 0.25 h: 1 µM (≈ 0.574 µg/mL)

## CC(C)n1cc(C(=O)Nc2ccc(Oc3cc(NC(=O)N4CC(N(C)C)C4)ncn3)cc2)c(=O)n(-c2ccc(F)cc2)c1=O
[1]
  remaining at 0.5 h: 0.3%

## CN1CCC(CC(=O)Nc2cc(Oc3ccc(NC(=O)c4cc5c(n(-c6ccccc6)c4=O)CCCC5=O)cc3)ccn2)CC1
[1]
  remaining at 0.5 h: 77%
[2]
  solubility kinetic at 0.25 h: 77 µM (≈ 46.6 µg/mL)

## CC(C)n1cc(C(=O)Nc2ccc(Oc3cc(NC(=O)C4CC4)ncn3)cc2)c(=O)n(-c2ccc(F)cc2)c1=O
[1]
  remaining at 0.5 h: 83%
[2]
  solubility kinetic at 0.25 h: 6 µM (≈ 3.27 µg/mL)

## CN1CCN(C2CCN(C(=O)Nc3cc(Oc4ccc(NC(=O)c5cn(C6CCCC6)c(=O)n(-c6ccc(F)cc6)c5=O)cc4)ncn3)CC2)CC1
[1]
  remaining at 0.5 h: 82%
[2]
  solubility kinetic at 0.25 h: 80 µM (≈ 56.9 µg/mL)

## CN1CCC(CC(=O)Nc2cc(Oc3cc(F)c(NC(=O)c4cc5c(n(-c6ccccc6)c4=O)CCCC5=O)cc3F)ccn2)CC1
[1]
  remaining at 0.5 h: 72%
[2]
  solubility kinetic at 0.25 h: 50 µM (≈ 32.1 µg/mL)
